Experimental data from ChEMBL document CHEMBL1141276, “Cytotoxic and Antihaptotactic beauvericin analogues from precursor-directed biosynthesis with the insect pathogen Beauveria bassiana ATCC 7159” (J Nat Prod, 2007).

Legend:
[1] = Ratio of cytotoxic IC50 to antihaptotactic IC50 in PC-3M cells; assay type: functional, Homo sapiens
Summary of the method: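 Index computed as the MTT cytotoxicity IC50 divided by the wound-healing antihaptotactic IC50. Both IC50s were measured in PC-3M cells, each averaged from 2–4 independent experiments with 4 replicates.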

[2] = Antihaptotactic activity in human PC-3M cells assessed as inhibition of cell migration by wound healing assay; assay type: functional, cell-based
Summary of the method: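 Wound-healing (scratch) migration assay on a PC-3M monolayer, with the wound closure quantified. The result is the IC50 for inhibition of migration in µM, averaged from 2–4 independent experiments with 4 replicates each.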

[3] = Cytotoxicity against human PC-3M cells by MTT assay; assay type: functional, cell-based
Summary of the method: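 Tetrazolium (MTT) cytotoxicity assay on monolayers of the metastatic prostate cancer line PC-3M. The result is given as IC50 in µM, averaged from 2–4 independent experiments with 4 replicates each.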

Compound | Ratio [1] | IC50 [2] | IC50 [3]
CC[C@H]1OC(=O)[C@H](Cc2ccccc2)N(C)C(=O)[C@@H](CC)OC(=O)[C@H](Cc2ccccc2)N(C)C(=O)[C@@H](CC)OC(=O)[C@H](Cc2ccccc2)N(C)C1=O [BEAUVERICIN G3] | 0.9 | 17.2 µM | 16.3 µM
CC[C@H]1OC(=O)[C@H](Cc2ccccc2)N(C)C(=O)[C@@H](CC)OC(=O)[C@H](Cc2ccccc2)N(C)C(=O)[C@@H](C(C)C)OC(=O)[C@H](Cc2ccccc2)N(C)C1=O [BEAUVERICIN G2] | 1.4 | 7.6 µM | 10.4 µM
CC(C)[C@H]1OC(=O)[C@H](Cc2cccc(F)c2)N(C)C(=O)[C@@H](C(C)C)OC(=O)[C@H](Cc2cccc(F)c2)N(C)C(=O)[C@@H](C(C)C)OC(=O)[C@H](Cc2cccc(F)c2)N(C)C1=O [BEAUVERICIN H3] | 1.4 | 3.2 µM | 4.4 µM
CC(C)[C@H]1OC(=O)[C@H](Cc2cccc(F)c2)N(C)C(=O)[C@@H](C(C)C)OC(=O)[C@H](Cc2ccccc2)N(C)C(=O)[C@@H](C(C)C)OC(=O)[C@H](Cc2ccccc2)N(C)C1=O [BEAUVERICIN H1] | 2.3 | 3.2 µM | 7.4 µM
CC(C)[C@H]1OC(=O)[C@H](Cc2cccc(F)c2)N(C)C(=O)[C@@H](C(C)C)OC(=O)[C@H](Cc2cccc(F)c2)N(C)C(=O)[C@@H](C(C)C)OC(=O)[C@H](Cc2ccccc2)N(C)C1=O [BEAUVERICIN H2] | 1.9 | 3.2 µM | 6.2 µM
CC(C)[C@@H]1OC(=O)[C@@H](Cc2ccccc2)N(C)C(=O)[C@H](C(C)C)OC(=O)[C@@H](Cc2ccccc2)N(C)C(=O)[C@H](C(C)C)OC(=O)[C@@H](Cc2ccccc2)N(C)C1=O [BEAUVERICIN] | 2.3 | 3.5 µM | 8 µM
CC[C@H]1OC(=O)[C@H](Cc2ccccc2)N(C)C(=O)[C@@H](C(C)C)OC(=O)[C@H](Cc2ccccc2)N(C)C(=O)[C@@H](C(C)C)OC(=O)[C@H](Cc2ccccc2)N(C)C1=O [BEAUVERICIN G1] | 1.3 | 3.8 µM | 5 µM
